In ChEMBL document CHEMBL1134474, “Synthesis and biological evaluation of novel A-ring modified hexacyclic camptothecin analogues” (J Med Chem, 2001):

Assays:
WiDr = assay: In Vitro cytotoxicity against human colon cancer cell line (WiDr); type: functional, cell-based
Outline: (§1)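 Cells grown in RPMI 1640 with 10% heat-inactivated FBS and penicillin-streptomycin, at 37 °C under 5% CO2. Seeding density set per line from growth curves. Eight concentrations diluted from DMSO stock, 4 days exposure. MTT added for 4 h, formazan dissolved in DMSO, absorbance at 550 nm. […] Three or more determinations.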

SK-BR-3 = assay: In Vitro cytotoxicity against human breast cancer cell line (SK-BR-3); type: functional, cell-based; outline: as §1
MKN-45 = assay: In Vitro cytotoxicity against human stomach cancer cell line (MKN45); type: functional, cell-based; outline: as §1
NCI-H128 = assay: In Vitro cytotoxicity against human lung cancer cell line (H128); type: functional, cell-based; outline: as §1
[1] = target: Acetylcholinesterase (Homo sapiens) (UniProt P22303); assay: Percent inhibition of acetylcholinesterase using ATCh1 as a substrate; design: concentration or dose not given beside the values; conditions: concentration not given here
Outline: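 AChE (0.05 unit) with 10 mM DTNB and compound at 2 µM in 0.1 M potassium phosphate pH 8.0, preincubated 15 min at 37 °C. Reaction started with 85 µM acetylthiocholine iodide, 15 min at 37 °C. Absorbance at 412 nm, expressed as percent of colour without compound. Three or more determinations.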

DNA topoisomerase 1 = target: T1, DNA topoisomerase 1 (Mus musculus, UniProt Q04750); assay: Average concentration to cause 50% inhibition of topo 1 using the cleavable complex assay
T1 sequence (Q04750 whole entry): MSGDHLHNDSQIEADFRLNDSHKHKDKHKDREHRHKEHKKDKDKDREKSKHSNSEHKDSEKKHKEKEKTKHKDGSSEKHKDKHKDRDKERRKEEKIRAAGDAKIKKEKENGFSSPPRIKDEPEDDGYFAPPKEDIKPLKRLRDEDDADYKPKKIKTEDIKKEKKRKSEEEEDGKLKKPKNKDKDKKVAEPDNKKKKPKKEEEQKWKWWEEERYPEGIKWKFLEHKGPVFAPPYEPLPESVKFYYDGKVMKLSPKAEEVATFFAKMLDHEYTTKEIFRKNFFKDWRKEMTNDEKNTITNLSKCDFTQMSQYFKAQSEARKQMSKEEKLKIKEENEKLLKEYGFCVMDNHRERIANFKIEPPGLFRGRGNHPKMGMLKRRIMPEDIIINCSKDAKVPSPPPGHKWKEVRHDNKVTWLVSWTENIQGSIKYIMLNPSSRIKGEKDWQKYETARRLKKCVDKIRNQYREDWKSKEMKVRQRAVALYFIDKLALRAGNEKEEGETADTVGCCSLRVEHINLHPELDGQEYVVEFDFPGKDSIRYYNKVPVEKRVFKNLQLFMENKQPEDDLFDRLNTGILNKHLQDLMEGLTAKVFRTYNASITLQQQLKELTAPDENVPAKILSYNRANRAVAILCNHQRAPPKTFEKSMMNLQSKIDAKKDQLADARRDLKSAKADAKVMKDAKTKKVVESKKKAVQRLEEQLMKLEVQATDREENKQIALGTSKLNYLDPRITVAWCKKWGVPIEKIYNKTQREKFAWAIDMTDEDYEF

SK-OV-3 = assay: In Vitro cytotoxicity against human ovarian cancer cell line (SK-OV-3); type: functional, cell-based; outline: as §1
A549 = assay: In Vitro cytotoxicity against human lung cancer cell line (A549); type: functional, cell-based; outline: as §1
[2] = Percentage of 50% or greater regression (PR) against WiDr xenografts in nude mice at a dose of 10 umol/kg; type: functional, Mus musculus
Outline: (§2)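 Treatment started about 3 weeks after transplant, at tumor weight 100 to 200 mg. 12 mice per group. Suspended in 0.5% CMC aqueous solution, given i.p. q4d×8 at 10 µmol/kg per injection. Calipers, V = 1/2 × a × b2. Read-outs on day 28: MTW, RTG (MTW28/MTW0), IR = (1 − RTG treated/RTG control) × 100. PR means 50% or greater regression.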

[3] = Antitumor activity against MTW28 WiDr xenografts in nude mice at a dose of 10 umol/kg; type: functional, Mus musculus; outline: as §2
[4] = Antitumor activity against MTW0 WiDr xenografts in nude mice at a dose of 10 umol/kg; type: functional, Mus musculus; outline: as §2
[5] = Percentage of complete regression (CR) against WiDr xenografts in nude mice at a dose of 10 umol/kg; type: functional, Mus musculus; outline: as §2
[6] = Percentage of inhibition rate (IR) against WiDr xenografts in nude mice at a dose of 10 umol/kg; type: functional, Mus musculus; outline: as §2
[7] = Relative tumor growth (RTG), calculated by dividing MTW28 by that on day 0 (MTW0) against WiDr xenografts in nude mice at a dose of 10 umol/kg; type: functional, Mus musculus; outline: as §2

Acetylcholinesterase (Homo sapiens), sequence (P22303 whole entry): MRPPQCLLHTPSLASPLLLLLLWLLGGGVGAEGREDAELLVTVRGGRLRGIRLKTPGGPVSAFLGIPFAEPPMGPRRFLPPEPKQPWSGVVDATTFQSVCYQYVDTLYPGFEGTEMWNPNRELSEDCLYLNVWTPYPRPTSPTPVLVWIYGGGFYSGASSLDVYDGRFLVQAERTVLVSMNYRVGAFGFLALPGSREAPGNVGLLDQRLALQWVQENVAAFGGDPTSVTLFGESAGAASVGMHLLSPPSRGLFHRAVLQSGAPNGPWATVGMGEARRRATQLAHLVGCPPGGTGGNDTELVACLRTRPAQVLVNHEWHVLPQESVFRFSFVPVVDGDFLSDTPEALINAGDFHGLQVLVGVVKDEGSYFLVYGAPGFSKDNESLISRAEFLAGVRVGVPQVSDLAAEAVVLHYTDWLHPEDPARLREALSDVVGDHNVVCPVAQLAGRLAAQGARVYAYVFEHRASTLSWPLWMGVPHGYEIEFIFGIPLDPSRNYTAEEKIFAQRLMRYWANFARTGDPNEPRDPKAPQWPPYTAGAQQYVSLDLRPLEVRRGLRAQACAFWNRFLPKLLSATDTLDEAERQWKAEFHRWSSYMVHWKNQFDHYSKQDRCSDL

CC[C@@]1(O)C(=O)OCc2c1cc1n(c2=O)Cc2cc3c4c(ccc3nc2-1)OCCN4
IC50 (WiDr): 0.023 µM | IC50 (SK-BR-3): 0.019 µM | IC50 (MKN-45): 0.02 µM | IC50 (NCI-H128): 0.013 µM | inhibition [1]: 13% | IC50 (DNA topoisomerase 1): 41 µM | IC50 (SK-OV-3): 0.028 µM | IC50 (A549): 0.023 µM

CCc1c2c(nc3ccc4c(c13)N(C)CCO4)-c1cc3c(c(=O)n1C2)COC(=O)[C@]3(O)CC
IC50 (WiDr): 0.135 µM | IC50 (SK-BR-3): 0.107 µM | IC50 (MKN-45): 0.152 µM | IC50 (NCI-H128): 0.076 µM | inhibition [1]: 19% | IC50 (DNA topoisomerase 1): 1600 µM | IC50 (SK-OV-3): 0.142 µM | IC50 (A549): 0.085 µM

CCc1c2c(nc3ccc4c(c13)NCCO4)-c1cc3c(c(=O)n1C2)COC(=O)[C@]3(O)CC
IC50 (WiDr): 0.016 µM | IC50 (SK-BR-3): 0.013 µM | IC50 (MKN-45): 0.02 µM | PR [2]: 25% | Activity [3]: 21 mg | IC50 (NCI-H128): 0.007 µM | Activity [4]: 176 mg | inhibition [1]: 12% | CR [5]: 75% | IC50 (DNA topoisomerase 1): 5 µM | IC50 (SK-OV-3): 0.014 µM | IR [6]: 98.6% | IC50 (A549): 0.014 µM | RTG [7]: 0.12

CC[C@@]1(O)C(=O)OCc2c1cc1n(c2=O)Cc2cc3c4c(ccc3nc2-1)OCCN4C
IC50 (WiDr): 0.023 µM | IC50 (SK-BR-3): 0.025 µM | IC50 (MKN-45): 0.019 µM | IC50 (NCI-H128): 0.01 µM | inhibition [1]: 14% | IC50 (DNA topoisomerase 1): 21 µM | IC50 (SK-OV-3): 0.026 µM | IC50 (A549): 0.021 µM

CC[C@@]1(O)C(=O)OCc2c1cc1n(c2=O)Cc2cc3c4c(ccc3nc2-1)OCCN4CCN
IC50 (WiDr): 0.415 µM | IC50 (SK-BR-3): 0.417 µM | IC50 (MKN-45): 0.536 µM | IC50 (NCI-H128): 0.174 µM | inhibition [1]: 17% | IC50 (DNA topoisomerase 1): 133 µM | IC50 (SK-OV-3): 0.533 µM | IC50 (A549): 0.507 µM

CC[C@@]1(O)C(=O)OCc2c1cc1n(c2=O)Cc2cc3c4c(cc(CN5CCOCC5)c3nc2-1)OCCN4
IC50 (WiDr): 5.34 µM | IC50 (MKN-45): 15.4 µM | IC50 (NCI-H128): 7.44 µM | IC50 (SK-OV-3): 10.6 µM | IC50 (A549): 9.59 µM

CC[C@@]1(O)C(=O)OCc2c1cc1n(c2=O)Cc2cc3c4c(ccc3nc2-1)OCCN4CC#N
IC50 (WiDr): 0.03 µM | IC50 (SK-BR-3): 0.017 µM | IC50 (MKN-45): 0.04 µM | IC50 (NCI-H128): 0.014 µM | inhibition [1]: 20% | IC50 (DNA topoisomerase 1): 16 µM | IC50 (SK-OV-3): 0.032 µM | IC50 (A549): 0.037 µM

CCN1CCOc2ccc3nc4c(cc3c21)Cn1c-4cc2c(c1=O)COC(=O)[C@]2(O)CC
IC50 (WiDr): 0.021 µM | IC50 (SK-BR-3): 0.016 µM | IC50 (MKN-45): 0.019 µM | IC50 (NCI-H128): 0.013 µM | inhibition [1]: 9% | IC50 (DNA topoisomerase 1): 12 µM | IC50 (SK-OV-3): 0.019 µM | IC50 (A549): 0.017 µM

CC[C@@]1(O)C(=O)OCc2c1cc1n(c2=O)Cc2cc3ccccc3nc2-1 [CAMPTOTHECIN]
IC50 (WiDr): 0.017 µM | IC50 (SK-BR-3): 0.02 µM | IC50 (MKN-45): 0.017 µM | IC50 (NCI-H128): 0.018 µM | inhibition [1]: 23% | IC50 (DNA topoisomerase 1): 40 µM | IC50 (SK-OV-3): 0.02 µM | IC50 (A549): 0.014 µM

CC[C@@]1(O)C(=O)OCc2c1cc1n(c2=O)Cc2cc3c4c(cc(CN(C)C)c3nc2-1)OCCN4
IC50 (WiDr): 3.19 µM | IC50 (MKN-45): 9.57 µM | IC50 (NCI-H128): 8.5 µM | IC50 (SK-OV-3): 8.63 µM | IC50 (A549): 8.07 µM

CC[C@@]1(O)C(=O)OCc2c1cc1n(c2=O)Cc2cc3c(CN(C)C)c(O)ccc3nc2-1 [TOPOTECAN]
IC50 (WiDr): 0.056 µM | IC50 (SK-BR-3): 0.026 µM | IC50 (MKN-45): 0.038 µM | IC50 (NCI-H128): 0.031 µM | inhibition [1]: 20% | IC50 (SK-OV-3): 0.048 µM | IC50 (A549): 0.054 µM

CCc1c2c(nc3ccc(O)cc13)-c1cc3c(c(=O)n1C2)COC(=O)[C@]3(O)CC [7-ETHYL-10-HYDROXYCAMPTOTHECIN]
IC50 (WiDr): 0.014 µM | IC50 (SK-BR-3): 0.004 µM | IC50 (MKN-45): 0.008 µM | PR [2]: 8% | Activity [3]: 27 mg | IC50 (NCI-H128): 0.006 µM | Activity [4]: 177 mg | inhibition [1]: 13% | CR [5]: 75% | IC50 (DNA topoisomerase 1): 4 µM | IC50 (SK-OV-3): 0.011 µM | IR [6]: 98.2% | IC50 (A549): 0.016 µM | RTG [7]: 0.15
